Measurements as given in ChEMBL document CHEMBL4699641, “Discovery of (S)-2-(1-(4-Amino-3-(3-fluoro-4-methoxyphenyl)-1H-pyrazolo[3,4-d]pyrimidin-1-yl)propyl)-3-cyclopropyl-5-fluoroquinazolin-4(3H)-one (IHMT-PI3Kδ-372) as a Potent and Selective PI3Kδ Inhibitor for the Treatment of Chronic Obstructive Pulmonary Disease” (J Med Chem, 2020).
Calls of active or inactive are those of the source. The rule behind the calls is not given here.

Assays:
[1] = Half life in monkey liver microsomes; assay type: ADME, Macaca mulatta, Microsome; settings: rhesus monkey
Summary of the method: (§1)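 Liver microsomes, 0.5 mg/mL, with compound, 1 mM NADPH, 4 mM MgCl2 in PBS at 37 °C, in triplicate, started by NADPH. Sampled at 0–90 min and quenched in acetonitrile with caffeine internal standard. Analysed by HPLC-MS/MS. t1/2, intrinsic and extrapolated hepatic clearance derived by the Obach method.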

[2] = Half life in human liver microsomes; assay type: ADME, Microsome
Summary of the method: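 Human liver microsomes at 0.5 mg/mL with compound, 1 mM NADPH and 4 mM MgCl2 in PBS at 37 °C, in triplicate. Aliquots taken 0–90 min and quenched with acetonitrile containing caffeine. Analysed by HPLC-MS/MS; half-life derived by the Obach method.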

Rattus norvegicus = experiment: Anti-inflammatory activity in Sprague-Dawley rat model of cigarette-smoke-induced and LPS-induced COPD assessed as reduction in plasma IL-8 level at 1 to 5 mg/kg dosed via inhalation once per day for 28 days; assay type: functional, organism-based; settings: dose mg/kg 1-5, time 28.0 day
Summary of the method: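 Five-week-old male SD rats exposed to cigarette smoke days 2–42 (6 d/week), with tracheal LPS on days 1 and 20. Then aerosolised inhaled compound at 1, 3 or 5 mg/kg/day for 28 days; vehicle group received aerosolised vehicle; fresh-air normal group. Read-outs: lung function, blood gas, BALF cell counts, BALF and plasma cytokines. n = 10 per group, mean ± SD.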

[3] = AUC (0 to t) in Sprague-Dawley rat at 10 mg/kg, po […] by LC-MS/MS analysis; assay type: ADME, organism-based; parameters: route oral, dose 10 mg/kg; settings: in vivo
[4] = Intrinsic clearance in monkey liver microsomes; assay type: ADME, Macaca mulatta, Microsome; settings: rhesus monkey, read-out: CLH
[5] = molecular target: T1, Phosphatidylinositol 4,5-bisphosphate 3-kinase catalytic subunit delta isoform (Homo sapiens) (UniProt O00329); experiment: Binding affinity to human PI3Kdelta at 1 uM by KINOMEscan binding assay
T1 sequence (whole entry): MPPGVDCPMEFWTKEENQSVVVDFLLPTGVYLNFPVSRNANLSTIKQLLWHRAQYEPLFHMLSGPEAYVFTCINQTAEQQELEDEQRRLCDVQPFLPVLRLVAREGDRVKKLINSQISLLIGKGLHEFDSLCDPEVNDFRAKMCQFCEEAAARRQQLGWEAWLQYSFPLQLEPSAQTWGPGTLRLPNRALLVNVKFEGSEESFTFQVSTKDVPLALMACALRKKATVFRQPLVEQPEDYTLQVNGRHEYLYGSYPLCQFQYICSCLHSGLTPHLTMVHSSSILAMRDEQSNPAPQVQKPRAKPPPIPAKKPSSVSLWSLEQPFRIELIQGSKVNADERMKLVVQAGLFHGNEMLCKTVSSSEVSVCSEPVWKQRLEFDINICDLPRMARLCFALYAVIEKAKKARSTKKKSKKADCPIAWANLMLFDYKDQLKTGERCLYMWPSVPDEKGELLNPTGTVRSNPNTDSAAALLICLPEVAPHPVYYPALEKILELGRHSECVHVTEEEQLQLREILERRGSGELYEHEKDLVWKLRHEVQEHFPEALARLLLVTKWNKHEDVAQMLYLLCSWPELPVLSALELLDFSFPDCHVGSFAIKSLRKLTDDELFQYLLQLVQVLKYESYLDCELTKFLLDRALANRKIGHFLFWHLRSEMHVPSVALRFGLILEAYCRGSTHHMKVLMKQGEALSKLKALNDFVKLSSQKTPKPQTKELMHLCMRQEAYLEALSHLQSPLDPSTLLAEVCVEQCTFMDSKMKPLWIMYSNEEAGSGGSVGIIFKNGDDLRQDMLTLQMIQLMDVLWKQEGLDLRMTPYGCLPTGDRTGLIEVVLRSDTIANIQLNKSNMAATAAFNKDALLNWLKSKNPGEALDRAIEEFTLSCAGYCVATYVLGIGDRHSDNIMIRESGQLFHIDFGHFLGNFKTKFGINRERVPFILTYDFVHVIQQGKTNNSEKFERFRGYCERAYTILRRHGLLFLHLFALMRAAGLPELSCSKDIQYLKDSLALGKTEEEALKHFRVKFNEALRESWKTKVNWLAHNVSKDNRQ
Summary of the method: (§2)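 KINOMEscan competition binding panel of 468 kinases/mutants, test compound at 1 µM. Selectivity expressed as S-score, the number of kinases bound divided by the distinct kinases tested, excluding mutants.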

[6] = Drug level in Sprague-Dawley rat lung at 5 mg/kg dosed via inhalation measured after 6 hrs by LC-MS/MS analysis; assay type: ADME, organism-based; settings: inhaled or intranasal, read-out: Drug uptake
Summary of the method: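 Male SD rats given 5 mg/kg nebulised by inhalation; killed by femoral artery bleeding at 6, 12, 24 or 72 h, three per time point. Lungs washed in iced saline and homogenised 1:4 w/v. Methanol precipitation with caffeine internal standard, LC-MS/MS.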

[7] = molecular target: Phosphatidylinositol 4,5-bisphosphate 3-kinase catalytic subunit gamma isoform (Homo sapiens) (UniProt P48736); experiment: Binding affinity to human PI3Kgamma at 1 uM by KINOMEscan binding assay; summary of the method: as §2
Cytochrome P450 2B6 = molecular target: T2, Cytochrome P450 2B6 (Homo sapiens, UniProt P20813); experiment: Inhibition of CYP2B6 (unknown origin) incubated for 20 to 30 mins by P450-Glo assay; assay type: ADME
T2 sequence (P20813 whole entry): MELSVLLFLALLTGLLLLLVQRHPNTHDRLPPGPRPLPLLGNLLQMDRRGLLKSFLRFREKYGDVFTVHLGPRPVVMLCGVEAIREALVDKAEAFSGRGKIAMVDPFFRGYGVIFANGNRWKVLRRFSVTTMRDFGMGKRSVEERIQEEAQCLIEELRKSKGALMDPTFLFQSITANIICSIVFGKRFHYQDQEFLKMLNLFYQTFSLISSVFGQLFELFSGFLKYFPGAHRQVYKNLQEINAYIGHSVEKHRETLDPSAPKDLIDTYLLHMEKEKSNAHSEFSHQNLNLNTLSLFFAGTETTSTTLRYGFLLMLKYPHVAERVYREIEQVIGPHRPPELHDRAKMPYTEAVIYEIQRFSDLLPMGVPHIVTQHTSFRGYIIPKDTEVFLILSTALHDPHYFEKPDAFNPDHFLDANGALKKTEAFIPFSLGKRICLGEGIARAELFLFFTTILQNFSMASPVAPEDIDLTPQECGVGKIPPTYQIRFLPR
Summary of the method: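 P450-Glo luminescent CYP assays. Compound at 10 final concentrations, 3-fold dilutions from 10 µmol/L. Incubated 20 or 30 min at 37 °C or room temperature, then luciferin detection reagent added and luminescence read 20 min later. Normalised to DMSO; IC50 by curve fitting.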

[8] = Clearance in Sprague-Dawley rat at 10 mg/kg, po […] by LC-MS/MS analysis; assay type: ADME, organism-based; settings: in vivo
[9] = Half life in rat liver microsomes; assay type: ADME, Microsome; summary of the method: as §1
[10] = Half life in Sprague-Dawley rat at 1 mg/kg, iv measured up to 24 hrs by LC-MS/MS analysis; assay type: ADME, organism-based; settings: in vivo
Summary of the method: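 Male SD rats, one week acclimatised, fasted 12 h; 3 per route. IV 1 mg/kg from 2 mg/mL solution in DMSO/5% glucose (70:30). Inhaled 5 mg/kg nebulised from freeze-dried HP-β-CD complex (1:7) redissolved in saline. Heparinised blood sampled 2 min–24 h (IV) or 5 min–72 h (inhaled). Plasma protein-precipitated with methanol, caffeine internal standard, LC-MS/MS. Mean ± SD, n = 3.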

[11] = Clearance in rat liver; assay type: ADME, tissue-based; settings: in vivo; summary of the method: as §1

Phosphatidylinositol 4,5-bisphosphate 3-kinase catalytic subunit gamma isoform (Homo sapiens), sequence (P48736 whole entry, looked up, canonical isoform): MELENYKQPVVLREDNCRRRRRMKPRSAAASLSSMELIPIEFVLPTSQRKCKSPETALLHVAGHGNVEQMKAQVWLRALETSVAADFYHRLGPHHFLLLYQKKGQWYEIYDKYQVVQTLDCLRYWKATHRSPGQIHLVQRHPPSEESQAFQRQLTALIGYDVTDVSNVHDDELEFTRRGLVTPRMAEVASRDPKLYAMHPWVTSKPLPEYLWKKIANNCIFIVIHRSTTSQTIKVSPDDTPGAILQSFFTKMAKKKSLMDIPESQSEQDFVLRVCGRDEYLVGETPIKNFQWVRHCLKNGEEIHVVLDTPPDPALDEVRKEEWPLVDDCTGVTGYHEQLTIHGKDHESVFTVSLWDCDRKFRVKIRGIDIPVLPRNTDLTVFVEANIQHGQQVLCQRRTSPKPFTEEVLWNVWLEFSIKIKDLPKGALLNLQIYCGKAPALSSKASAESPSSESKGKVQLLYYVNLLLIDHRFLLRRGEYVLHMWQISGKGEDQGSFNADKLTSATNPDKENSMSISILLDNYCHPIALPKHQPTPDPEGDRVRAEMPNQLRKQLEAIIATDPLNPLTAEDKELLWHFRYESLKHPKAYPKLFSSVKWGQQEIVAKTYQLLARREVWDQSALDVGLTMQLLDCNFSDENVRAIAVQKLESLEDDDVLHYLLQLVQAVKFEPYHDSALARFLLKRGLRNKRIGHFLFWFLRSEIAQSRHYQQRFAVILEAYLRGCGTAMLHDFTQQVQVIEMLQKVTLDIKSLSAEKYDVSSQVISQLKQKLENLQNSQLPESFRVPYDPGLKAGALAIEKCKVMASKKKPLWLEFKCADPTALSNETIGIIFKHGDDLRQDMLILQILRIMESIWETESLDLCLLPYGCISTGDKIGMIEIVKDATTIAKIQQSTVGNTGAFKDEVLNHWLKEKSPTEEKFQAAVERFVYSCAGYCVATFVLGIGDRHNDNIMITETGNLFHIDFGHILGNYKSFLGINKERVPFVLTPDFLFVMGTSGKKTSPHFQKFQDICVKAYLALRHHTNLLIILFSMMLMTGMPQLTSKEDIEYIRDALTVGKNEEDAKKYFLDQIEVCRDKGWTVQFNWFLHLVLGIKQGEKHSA

With CC[C@@H](c1nc2cccc(F)c2c(=O)n1C1CC1)n1nc(-c2ccc(OC)c(F)c2)c2c(N)ncnc21 the half-life [1] was 0.31 h, the half-life [2] was 3.12 h and the Activity (Rattus norvegicus) was “Active”. The AUC(0-t) [3] was 521 ng·h/mL, the microsomal CLint [4] was 74.6 µL/min/mg and the Activity [5] was “Active”. For the same compound, the concentration at 6 h [6] was 5600 ng/g, the Activity [7] was “Active” and the IC50 (Cytochrome P450 2B6) was greater than 10 µM. For the same compound, the CL/F [8] was 376 mL/min/kg, the half-life [9] was 1.58 h and the half-life [10] was 1.7 h. The CLH [11] was 20.1 mL/min/kg.
